What all share (format): functional
One assay has as its system Xanthomonas oryzae. The assay is described as follows: Antibacterial activity against Xanthomonas oryzae ITCC B-47 assessed as as growth inhibition at 100 ug/disk after 24 hr by disk diffusion method. Conditions: ITCC B-47, 24 h, read-out: DIZ.
In another assay the test system is Dickeya chrysanthemi. Description: Antibacterial activity against Erwinia chrysanthemi ITCC B-40 assessed as as growth inhibition at 100 ug/disk after 24 hr by disk diffusion method. Conditions: ITCC B-40, 24 h, read-out: DIZ. Put shortly: (§1)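 Disk diffusion on nutrient agar. Strains kept on NA slants at 37 °C and subcultured in nutrient broth before testing. A log-phase culture was spread on solidified medium, and sterile disks were loaded with compound from DMSO stock. DMSO served as control, with commercial antibiotics for reference. Plates ran 24 h at 37 °C, and inhibition zones (mm) were read in quadruplicate.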

Another assay deals with Rhizoctonia solani. Description: Antifungal activity against Rhizoctonia solani ITCC 5563 by food poisoning method. In a few lines: (§2)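 Poisoned food technique on PDA at several concentrations. A 5 mm mycelial plug from the growing edge of a 2-week-old colony was placed inoculum-side down at the plate centre. Plates incubated at 27 °C until control growth was nearly complete. Colony diameter measured, percent inhibition calculated against control, LC50 derived. Four replicates per treatment.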

The subject of the next assay is Athelia rolfsii. Description: Antifungal activity against Athelia rolfsii ITCC 6181 by food poisoning method. Conditions: Agroathelia rolfsii. In a few lines:
as §2

Assay [1] deals with Radical scavenging activity. Description: Antioxidant activity assessed as DPPH free radical scavenging activity after 20 min by UV-Vis spectrophotometric analysis. Also noted: concentration or dose not given beside the values. Put shortly:
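DPPH radical scavenging: samples were held at room temperature for 20 min in the dark, and absorbance was read at 517 nm. The control contained DMSO without compound, and methanol was used for baseline correction. Scavenging percentage was calculated from the absorbances.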

In another assay the test system is Pseudomonas aeruginosa. The assay is described as follows: Antibacterial activity against Pseudomonas aeruginosa MTCC 2581 assessed as growth inhibition at 100 ug/disk after 24 hr by disk diffusion method. Conditions: MTCC 2581, 24 h, read-out: DIZ. In a few lines: as §1
Another assay has as its system Staphylococcus aureus. The assay is described as follows: Antibacterial activity against Staphylococcus aureus MTCC 3160 assessed as growth inhibition at 100 ug/disk after 24 hr by disk diffusion method. Conditions: MTCC 3160, 24 h, read-out: DIZ. Put shortly:
as §1

The subject of a further assay is Klebsiella pneumoniae. The assay is described as follows: Antibacterial activity against Klebsiella pneumoniae MTCC 7028 assessed as growth inhibition at 100 ug/disk after 24 hr by disk diffusion method. Conditions: MTCC 7028, 24 h, read-out: DIZ. Put shortly:
as §1

Another assay has as its system Bacillus pumilus. Description: Antibacterial activity against Bacillus pumilus MTCC 2466 assessed as growth inhibition at 100 ug/disk after 24 hr by disk diffusion method. Conditions: MTCC 2466, 24 h, read-out: DIZ. Put shortly: as §1
In a further assay the test system is Bacillus thuringiensis. The assay is described as follows: Antibacterial activity against Bacillus thuringiensis MTCC 6941 assessed as growth inhibition at 100 ug/disk after 24 hr by disk diffusion method. Conditions: MTCC 6941, 24 h, read-out: DIZ. Put shortly: as §1

Each structure is given as a SMILES string. In brackets after ≈: the same amount, converted by molar mass.

With `CCOC(=O)C1C(=O)C=C(c2ccc3c(c2)OCO3)CC1c1ccc(OC)cc1` (stereo unspecified), the zone of inhibition at 100 µg/disc with Xanthomonas oryzae, in the assay with Dickeya chrysanthemi, in the assay on Pseudomonas aeruginosa, in the assay on Staphylococcus aureus, in the assay on Klebsiella pneumoniae and in the assay with Bacillus pumilus was 0 mm in each case. In addition, in the assay with Bacillus thuringiensis, the zone of inhibition at 100 µg/disc stood at 0 mm. In addition, the LC50 was 396 µg/mL (≈ 1000 µM) with Rhizoctonia solani and 380 µg/mL (≈ 963 µM) with Athelia rolfsii. Also, the Activity in assay [1] is 4.26%.
`COc1ccc(/C=C/C(=O)c2ccc(C)cc2)cc1OC`: the zone of inhibition at 100 µg/disc with Xanthomonas oryzae, in the assay on Dickeya chrysanthemi, in the assay on Pseudomonas aeruginosa, with Staphylococcus aureus, in the assay with Klebsiella pneumoniae and in the assay on Bacillus pumilus was 0 mm each time. In addition, in the assay with Bacillus thuringiensis, the zone of inhibition at 100 µg/disc came out at 0 mm. Moreover, the LC50 stood at 107 µg/mL (≈ 379 µM) in the assay with Rhizoctonia solani and 587 µg/mL (≈ 2080 µM) with Athelia rolfsii. The Activity in assay [1] came out at 0.71%.
As to `CCCCC(O)(Cn1cncn1)c1ccc(Cl)cc1Cl` (stereo unspecified) [HEXACONAZOLE], the LC50 in the assay with Rhizoctonia solani amounted to 1.12 µg/mL (≈ 3.56 µM); in the assay with Athelia rolfsii, 1.27 µg/mL (≈ 4.04 µM).
Turning to `Cc1ccc(/C=C/C(=O)c2ccc(C)cc2)cc1` [4,4'-DIMETHYLCHALCONE], the zone of inhibition at 100 µg/disc in the assay on Xanthomonas oryzae, with Dickeya chrysanthemi, with Pseudomonas aeruginosa, in the assay with Staphylococcus aureus, in the assay with Klebsiella pneumoniae and in the assay on Bacillus pumilus was 0 mm in each case. In addition, in the assay on Bacillus thuringiensis, the zone of inhibition at 100 µg/disc came out at 0 mm. The LC50 was 635 µg/mL (≈ 2690 µM) in the assay with Rhizoctonia solani and 549 µg/mL (≈ 2320 µM) with Athelia rolfsii. In addition, the Activity in assay [1] was 1.19%.
With `CCOC(=O)C1C(=O)C=C(c2ccc([N+](=O)[O-])cc2)CC1c1ccc2c(c1)OCO2` (stereo unspecified), the zone of inhibition at 100 µg/disc with Xanthomonas oryzae turned out to be 0 mm; in the assay with Dickeya chrysanthemi it was 10 mm; in the assay with Pseudomonas aeruginosa, 0 mm; in the assay on Staphylococcus aureus it was 0 mm; in the assay on Klebsiella pneumoniae, 0 mm; in the assay on Bacillus pumilus, 0 mm. Further, the zone of inhibition at 100 µg/disc in the assay on Bacillus thuringiensis came to 0 mm. Also, the LC50 with Rhizoctonia solani came out at 29 µg/mL (≈ 70.8 µM); with Athelia rolfsii it was 4310 µg/mL (≈ 10500 µM). The Activity in assay [1] worked out at 3.6%.
As for `CCOC(=O)C1C(=O)C=C(c2ccccc2)CC1c1ccc(C)cc1` (stereo unspecified), the zone of inhibition at 100 µg/disc came to 0 mm in the assay with Xanthomonas oryzae; 0 mm in the assay on Dickeya chrysanthemi; 0 mm in the assay on Pseudomonas aeruginosa; 0 mm in the assay with Staphylococcus aureus; 5 mm with Klebsiella pneumoniae; 0 mm in the assay on Bacillus pumilus. In addition, in the assay on Bacillus thuringiensis, the zone of inhibition at 100 µg/disc is 0 mm. Also, the LC50 with Rhizoctonia solani was 233 µg/mL (≈ 697 µM); with Athelia rolfsii it was 316 µg/mL (≈ 945 µM). In addition, in [1], the Activity is 4.17%.
As to `CCOC(=O)C1C(=O)C=C(c2ccccc2)CC1c1ccc(OC)c(OC)c1` (stereo unspecified), the zone of inhibition at 100 µg/disc came out at 0 mm in the assay with Xanthomonas oryzae; 0 mm in the assay with Dickeya chrysanthemi; 5 mm in the assay on Pseudomonas aeruginosa; 0 mm in the assay with Staphylococcus aureus; 0 mm in the assay with Klebsiella pneumoniae; 0 mm in the assay with Bacillus pumilus. In addition, in the assay with Bacillus thuringiensis, the zone of inhibition at 100 µg/disc amounted to 0 mm. In addition, the figures for the LC50 with Rhizoctonia solani and in the assay on Athelia rolfsii were 198 µg/mL (≈ 520 µM) and 323 µg/mL (≈ 849 µM), respectively. Also, the Activity in [1] came out at 4.23%.
As to `O=C(/C=C/c1ccccc1)c1ccccc1` [CHALCONE], the zone of inhibition at 100 µg/disc in the assay with Xanthomonas oryzae is 0 mm; with Dickeya chrysanthemi, 10 mm; with Pseudomonas aeruginosa, 10 mm; with Staphylococcus aureus, 5 mm; with Klebsiella pneumoniae it was 0 mm; with Bacillus pumilus it was 0 mm. Moreover, the zone of inhibition at 100 µg/disc in the assay on Bacillus thuringiensis worked out at 0 mm. For the same molecule, the LC50 in the assay on Rhizoctonia solani was found to be 2.49 µg/mL (≈ 12 µM); in the assay with Athelia rolfsii it was 674 µg/mL (≈ 3240 µM). In [1], the Activity stood at 9.11%.
For the molecule `CCOC(=O)C1C(=O)C=C(c2ccc(OC)c(OC)c2)CC1c1ccc(OC)cc1` (stereo unspecified), the zone of inhibition at 100 µg/disc was determined as 0 mm in the assay on Xanthomonas oryzae; 10 mm with Dickeya chrysanthemi; 0 mm in the assay with Pseudomonas aeruginosa; 0 mm in the assay with Staphylococcus aureus; 0 mm with Klebsiella pneumoniae; 0 mm in the assay with Bacillus pumilus. Moreover, in the assay on Bacillus thuringiensis, the zone of inhibition at 100 µg/disc is 0 mm. For the same molecule, the LC50 in the assay on Athelia rolfsii was determined as 504 µg/mL (≈ 1230 µM). The Activity in assay [1] came to 11.3%.
`CCOC(=O)C1C(=O)C=C(c2ccc(F)cc2)CC1c1cccc([N+](=O)[O-])c1` (stereo unspecified): the zone of inhibition at 100 µg/disc in the assay on Xanthomonas oryzae came to 0 mm; in the assay on Dickeya chrysanthemi, 10 mm; in the assay on Pseudomonas aeruginosa, 0 mm; in the assay on Staphylococcus aureus, 0 mm; with Klebsiella pneumoniae, 0 mm; with Bacillus pumilus, 0 mm. In the assay on Bacillus thuringiensis, the zone of inhibition at 100 µg/disc came out at 0 mm. In addition, the LC50 was 157 µg/mL (≈ 410 µM) with Rhizoctonia solani and 285 µg/mL (≈ 743 µM) with Athelia rolfsii. In addition, in assay [1], the Activity was 4.23%.
On to `CCOC(=O)C1C(=O)C=C(c2ccc(C)cc2)CC1c1ccc(OC)c(OC)c1` (stereo unspecified), for which the zone of inhibition at 100 µg/disc in the assay with Xanthomonas oryzae, with Dickeya chrysanthemi, in the assay with Pseudomonas aeruginosa, in the assay with Staphylococcus aureus, with Klebsiella pneumoniae and in the assay on Bacillus pumilus was 0 mm each time. Also, in the assay with Bacillus thuringiensis, the zone of inhibition at 100 µg/disc was 0 mm. The figures for the LC50 with Rhizoctonia solani and in the assay with Athelia rolfsii were 189 µg/mL (≈ 479 µM) and 317 µg/mL (≈ 804 µM), respectively. In assay [1], the Activity worked out at 7.38%.
Turning to `CCOC(=O)C1C(=O)C=C(c2ccccc2)CC1c1ccccc1` (stereo unspecified), the zone of inhibition at 100 µg/disc worked out at 0 mm in the assay with Xanthomonas oryzae; 0 mm in the assay on Dickeya chrysanthemi; 0 mm in the assay on Pseudomonas aeruginosa; 0 mm in the assay with Staphylococcus aureus; 10 mm in the assay on Klebsiella pneumoniae; 0 mm in the assay on Bacillus pumilus. Further, the zone of inhibition at 100 µg/disc with Bacillus thuringiensis came to 0 mm. Further, the LC50 in the assay on Rhizoctonia solani came to 207 µg/mL (≈ 646 µM); with Athelia rolfsii it was 304 µg/mL (≈ 949 µM). The Activity in [1] was 3.33%.
With `CCOC(=O)C1C(=O)C=C(c2ccc(OC)cc2)CC1c1ccc(OC)c(OC)c1` (stereo unspecified), the zone of inhibition at 100 µg/disc in the assay on Xanthomonas oryzae, in the assay with Dickeya chrysanthemi, in the assay with Pseudomonas aeruginosa, with Staphylococcus aureus, in the assay with Klebsiella pneumoniae and with Bacillus pumilus was 0 mm throughout. Moreover, the zone of inhibition at 100 µg/disc in the assay with Bacillus thuringiensis amounted to 0 mm. Further, the LC50 turned out to be 34 µg/mL (≈ 82.8 µM) in the assay on Rhizoctonia solani and 315 µg/mL (≈ 767 µM) in the assay with Athelia rolfsii. In addition, in assay [1], the Activity was determined as 4.71%.
Regarding `CCOC(=O)C1C(=O)C=C(c2ccc(C)cc2)CC1c1cc(OC)c(OC)c(OC)c1` (stereo unspecified), the zone of inhibition at 100 µg/disc in the assay with Xanthomonas oryzae, in the assay with Dickeya chrysanthemi, in the assay with Pseudomonas aeruginosa, in the assay on Staphylococcus aureus, in the assay on Klebsiella pneumoniae and in the assay with Bacillus pumilus was 0 mm in each case. Further, the zone of inhibition at 100 µg/disc in the assay with Bacillus thuringiensis came to 0 mm. The LC50 in the assay with Rhizoctonia solani came out at 118 µg/mL (≈ 278 µM); in the assay on Athelia rolfsii it was 345 µg/mL (≈ 813 µM). For the same molecule, the Activity in assay [1] worked out at 4.52%.
For `CCOC(=O)C1C(=O)C=C(c2ccc(C)cc2)CC1c1ccc(C)cc1` (stereo unspecified), the zone of inhibition at 100 µg/disc is 0 mm in the assay with Xanthomonas oryzae; 0 mm in the assay with Dickeya chrysanthemi; 10 mm with Pseudomonas aeruginosa; 0 mm in the assay on Staphylococcus aureus; 5 mm with Klebsiella pneumoniae; 0 mm in the assay on Bacillus pumilus. The zone of inhibition at 100 µg/disc in the assay on Bacillus thuringiensis was 0 mm. The LC50 came to 231 µg/mL (≈ 663 µM) with Rhizoctonia solani and 321 µg/mL (≈ 921 µM) in the assay on Athelia rolfsii. For the same molecule, the Activity in assay [1] was 3.54%.
Regarding `CCOC(=O)C1C(=O)C=C(c2ccc(F)cc2)CC1c1ccccc1` (stereo unspecified), the zone of inhibition at 100 µg/disc with Xanthomonas oryzae was 0 mm; in the assay with Dickeya chrysanthemi, 10 mm; in the assay with Pseudomonas aeruginosa, 0 mm; in the assay with Staphylococcus aureus, 0 mm; in the assay with Klebsiella pneumoniae, 10 mm; with Bacillus pumilus, 0 mm. For the same molecule, the zone of inhibition at 100 µg/disc in the assay on Bacillus thuringiensis turned out to be 0 mm. The median lethal concentration (LC50) with Rhizoctonia solani amounted to 35 µg/mL (≈ 103 µM); in the assay with Athelia rolfsii it was 319 µg/mL (≈ 943 µM). Besides, the Activity in [1] is 3.86%.

Source of the values: ChEMBL document CHEMBL3045565, “Microwave synthesis, characterization and bio-efficacy evaluation of novel chalcone based 6-carbethoxy-2-cyclohexen-1-one and 2H-indazol-3-ol derivatives” (Eur J Med Chem, 2013).
